{"source": "ChEMBL document CHEMBL1944638", "about": "“Quinol derivatives as potential trypanocidal agents” (Bioorg Med Chem, 2012)", "key": {"Trypanosoma brucei": {"tested_on": "Trypanosoma brucei", "assay": "Antitrypanosomal activity against blood stream form of Trypanosoma brucei after 69 hrs by resazurin-based fluorescence assay", "type": "functional, organism-based", "how_it_was_run": "(§1)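 96-well HTS whole-cell assay against bloodstream-form T. brucei and human MRC5 cells. EC50 values are the arithmetic mean of independent determinations, with SD and number of repeats. Species selectivity is EC50 (MRC5)/EC50 (T. brucei).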"}, "[1]": {"assay": "Selectivity ratio of EC50 for human MRC5 cells to EC50 for blood stream form of Trypanosoma brucei", "type": "ADME, cell-based", "details": "read-out: Ratio EC50", "how_it_was_run": "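Ratio of EC50 in human MRC5 cells over EC50 in bloodstream-form T. brucei, both from 96-well HTS whole-cell assays. Each EC50 is the arithmetic mean of independent determinations, reported with SD and number of repeats.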"}, "MRC5": {"tested_on": "MRC5", "assay": "Cytotoxicity against human MRC5 cells after 3 days by resazurin-based fluorescence assay", "type": "cell-based", "details": "MRC5, 72 h", "how_it_was_run": "as §1"}}, "data": [{"smiles": "O=C1C=CC(O)(c2ccccc2)C=C1", "values": [{"measurement": "EC50", "setting": "Trypanosoma brucei", "result": 750, "unit": "nM"}, {"measurement": "selectivity ratio", "setting": "[1]", "result": 2}, {"measurement": "EC50", "setting": "MRC5", "result": 1700, "unit": "nM"}]}, {"smiles": "O=C1C=CC(O)(c2nc3ccccc3s2)C(Cl)=C1", "note": "(configuration not stated)", "values": [{"measurement": "selectivity ratio", "setting": "[1]", "result": 1}]}, {"smiles": "O=C1C=CC(O)(c2nc3ccccc3s2)C=C1", "values": [{"measurement": "EC50", "setting": "Trypanosoma brucei", "result": 77, "unit": "nM"}, {"measurement": "selectivity ratio", "setting": "[1]", "result": 2}, {"measurement": "EC50", "setting": "MRC5", "result": 180, "unit": "nM"}]}, {"smiles": "O=C1C=CC(O)(c2cc3ccccc3n2S(=O)(=O)c2ccccc2)C=C1", "values": [{"measurement": "EC50", "setting": "Trypanosoma brucei", "result": 53, "unit": "nM"}, {"measurement": "selectivity ratio", "setting": "[1]", "result": 2}, {"measurement": "EC50", "setting": "MRC5", "result": 110, "unit": "nM"}]}, {"smiles": "COc1ccc(-n2cc(C3(O)C=CC(=O)C=C3)nn2)cc1", "values": [{"measurement": "EC50", "setting": "Trypanosoma brucei", "result": 130, "unit": "nM"}, {"measurement": "selectivity ratio", "setting": "[1]", "result": 2}, {"measurement": "EC50", "setting": "MRC5", "result": 310, "unit": "nM"}]}, {"smiles": "Nc1nc(N)nc(NCCCOC(=O)CCc2ccc(S(=O)(=O)n3c(C4(O)C=CC(=O)C=C4)cc4ccccc43)cc2)n1", "values": [{"measurement": "selectivity ratio", "setting": "[1]", "result": 2.7}]}, {"smiles": "C#CC1(O)C=CC(=O)C=C1", "values": [{"measurement": "selectivity ratio", "setting": "[1]", "result": 1}]}, {"smiles": "O=C1C=CC(O)(C#Cc2ccc(CC(=O)Nc3ccccc3)cc2)C=C1", "values": [{"measurement": "selectivity ratio", "setting": "[1]", "result": 0.3}]}, {"smiles": "COc1ccc(Cn2cc(C3(O)C=CC(=O)C=C3)nn2)cc1", "values": [{"measurement": "selectivity ratio", "setting": "[1]", "result": 3}]}, {"smiles": "O=C1C=CC(O)(c2cn(-c3ccc4ncsc4c3)nn2)C=C1", "values": [{"measurement": "selectivity ratio", "setting": "[1]", "result": 3}]}, {"smiles": "CC(=O)OC[C@H]1O[C@@H](n2cc(C3(O)C=CC(=O)C=C3)nn2)[C@H](OC(C)=O)[C@@H](OC(C)=O)[C@H]1OC(C)=O", "values": [{"measurement": "selectivity ratio", "setting": "[1]", "result": "> 5"}]}, {"smiles": "O=C1C=CC(O)(c2cn(CCC(=O)Nc3ccccc3)nn2)C=C1", "values": [{"measurement": "selectivity ratio", "setting": "[1]", "result": 7}]}, {"smiles": "O=C1C=CC(O)(c2cc3ccccc3n2S(=O)(=O)c2ccc(CCCO)cc2)C=C1", "values": [{"measurement": "selectivity ratio", "setting": "[1]", "result": 2}]}, {"smiles": "O=C1C=CC(O)(c2cc3ccccc3n2S(=O)(=O)c2ccc(CCC(=O)N3CCOCC3)cc2)C=C1", "values": [{"measurement": "selectivity ratio", "setting": "[1]", "result": 2}]}, {"smiles": "CN1CCN(C(=O)CCc2ccc(S(=O)(=O)n3c(C4(O)C=CC(=O)C=C4)cc4ccccc43)cc2)CC1", "values": [{"measurement": "selectivity ratio", "setting": "[1]", "result": 3}]}, {"smiles": "O=C1C=CC(O)(c2cc3ccccc3n2S(=O)(=O)c2ccc(CCCN3CCOCC3)cc2)C=C1", "values": [{"measurement": "selectivity ratio", "setting": "[1]", "result": 3}]}, {"smiles": "CN1CCN(CCCc2ccc(S(=O)(=O)n3c(C4(O)C=CC(=O)C=C4)cc4ccccc43)cc2)CC1", "values": [{"measurement": "selectivity ratio", "setting": "[1]", "result": 3}]}, {"smiles": "N=C(N)c1ccc(-n2cc(C3(O)C=CC(=O)C=C3)nn2)cc1", "values": [{"measurement": "selectivity ratio", "setting": "[1]", "result": "> 5"}, {"measurement": "EC50", "setting": "MRC5", "result": "> 50000", "unit": "nM"}]}, {"smiles": "Nc1nc(N)nc(-n2cc(C3(O)C=CC(=O)C=C3)nn2)n1", "values": [{"measurement": "selectivity ratio", "setting": "[1]", "result": "> 8"}, {"measurement": "EC50", "setting": "MRC5", "result": "> 50000", "unit": "nM"}]}, {"smiles": "Nc1nc(N)nc(NCCCNC(=O)CCc2ccc(S(=O)(=O)n3c(C4(O)C=CC(=O)C=C4)cc4ccccc43)cc2)n1", "values": [{"measurement": "selectivity ratio", "setting": "[1]", "result": 5.6}]}, {"smiles": "CC(=O)NCCc1ccc(S(=O)(=O)n2c(C3(O)C=CC(=O)C=C3)cc3ccccc32)cc1", "values": [{"measurement": "selectivity ratio", "setting": "[1]", "result": 3}]}, {"smiles": "COC(=O)CCc1ccc(S(=O)(=O)n2c(C3(O)C=CC(=O)C=C3)cc3ccccc32)cc1", "values": [{"measurement": "selectivity ratio", "setting": "[1]", "result": 2}]}, {"smiles": "CS(=O)(=O)c1ccc(S(=O)(=O)n2c(C3(O)C=CC(=O)C=C3)cc3ccccc32)cc1", "values": [{"measurement": "selectivity ratio", "setting": "[1]", "result": 2}]}, {"smiles": "O=C1C=CC(O)(c2cc3ccccc3n2S(=O)(=O)c2ccc(CCC(=O)O)cc2)C=C1", "values": [{"measurement": "selectivity ratio", "setting": "[1]", "result": 4.5}]}, {"smiles": "CCOC(=O)Nc1ccc(S(=O)(=O)n2c(C3(O)C=CC(=O)C=C3)cc3ccccc32)cc1", "values": [{"measurement": "selectivity ratio", "setting": "[1]", "result": 2}]}, {"smiles": "O=C1C=CC(O)(c2cc3cnccc3n2S(=O)(=O)c2ccccc2)C=C1", "values": [{"measurement": "selectivity ratio", "setting": "[1]", "result": 2}]}, {"smiles": "Cc1ccc(S(=O)(=O)n2c(C3(O)C=CC(=O)C=C3)cc3ccncc32)cc1", "values": [{"measurement": "selectivity ratio", "setting": "[1]", "result": 2}]}, {"smiles": "O=C1C=CC(O)(c2cc3ccc(F)cc3n2S(=O)(=O)c2ccccc2)C=C1", "values": [{"measurement": "EC50", "setting": "Trypanosoma brucei", "result": 100, "unit": "nM"}, {"measurement": "selectivity ratio", "setting": "[1]", "result": 2}, {"measurement": "EC50", "setting": "MRC5", "result": 170, "unit": "nM"}]}, {"smiles": "Oc1ccc(-c2nc3ccccc3s2)cc1", "values": [{"measurement": "EC50", "setting": "Trypanosoma brucei", "result": "> 50000", "unit": "nM"}, {"measurement": "EC50", "setting": "MRC5", "result": "> 50000", "unit": "nM"}]}]}
